Blank lines part the entries; values can stand above or below the molecule they belong to.
Key:
[1] = test system: colon cancer cells (Caco-2); experiment: MTT anticancer activity, Caco-2; format: cell-based, human; conditions: Homo sapiens, Caco-2, 72 h, read-out: Caco-2 IC50
In short: (§1)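 ATCC-sourced Caco-2 colon cancer cells were exposed to test compound for 72 h. Viability was read by microculture MTT, with doxorubicin as reference, and IC50 was derived. Normal human lung fibroblasts (Wi-38) were run in the same 72 h MTT format to obtain IC50 and EC100 for selectivity. Results are mean ± SEM.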

[2] = test system: myeloid leukaemia cell line (NFS-60); experiment: MTT anticancer activity, NFS-60; format: cell-based; conditions: NFS-60, 72 h, read-out: NFS-60 IC50
In short: (§2)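 ATCC-sourced cancer cell lines were used: HepG-2 liver, NFS-60 myeloid leukaemia and PC-3 prostate. Cells were incubated with test compound for 72 h, viability was measured by MTT, and IC50 was derived. Doxorubicin served as reference drug. Results are mean ± SEM; significance was by Tukey post hoc ANOVA.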

[3] = target: T1, PIM-1 kinase (Homo sapiens, UniProt P11309); format: biochemical; conditions: Lineweaver-Burk double-reciprocal plot; for mode of PIM-1 kinase inhibition: in the presence of ATP; for Km change / Vmax change: versus control
[4] = test system: prostate cancer cell line (PC-3); experiment: MTT anticancer activity, PC-3; format: cell-based; conditions: Homo sapiens, 72 h, read-out: PC-3 IC50
In short: as §2

[5] = target: T1, PIM-1 kinase; experiment: In vitro PIM-1 kinase inhibition; format: biochemical; conditions: from pIC50 and molecular size
[6] = test system: liver cancer cell line (HepG-2); experiment: MTT anticancer activity, HepG-2; format: cell-based; conditions: Homo sapiens, HepG2, 72 h, read-out: HepG-2 IC50
In short: as §2

[7] = MTT anticancer activity, Caco-2; format: cell-based, human; conditions: human, Caco-2, Caco-2 SI (selectivity index), Wi-38 EC50 divided by Caco-2 IC50
In short: as §1

T1 sequence (P11309 whole entry): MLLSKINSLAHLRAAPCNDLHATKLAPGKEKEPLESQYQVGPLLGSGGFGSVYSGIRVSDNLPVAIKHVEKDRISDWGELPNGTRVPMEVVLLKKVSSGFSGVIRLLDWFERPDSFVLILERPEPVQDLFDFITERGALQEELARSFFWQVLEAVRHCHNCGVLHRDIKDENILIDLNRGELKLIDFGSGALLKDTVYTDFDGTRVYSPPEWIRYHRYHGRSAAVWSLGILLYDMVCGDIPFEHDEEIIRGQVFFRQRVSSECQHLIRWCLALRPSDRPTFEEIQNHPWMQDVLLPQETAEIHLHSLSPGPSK

Compound: CCOc1nc(-c2cccc(O)c2)cc(-c2cc3cc(OC)ccc3nc2N2CCOCC2)c1C#N [Compound 4c, 2-Ethoxy-6-(3-hydroxyphenyl)-4-(6-methoxy-2-morpholin-4-yl-quinolin-3-yl)pyridine-3-carbonitrile]
IC50 [1]: 7 nM
IC50 [2]: 6 nM
mode of PIM-1 kinase inhibition [3]: both ATP competitive and non-competitive inhibitors
Km change [3]: increase
Vmax change [3]: reduced
IC50 [4]: 5 nM
LE (ligand efficiency), PIM-1 kinase [5]: ~0.3
IC50 [6]: 13.2 nM

IC50 [6]: 66.7 nM
Compound: Nc1n[nH]c2nc(-c3cccc(O)c3)cc(-c3cc4ccccc4nc3N3CCOCC3)c12 [Compound 6a, 3-(3-Amino-4-(2-morpholin-4-yl-quinolin-3-yl)-1H-pyrazolo[3,4-b]pyridin-6-yl)phenol]

IC50 [6]: 59 nM
Compound: CCOc1nc(-c2cccc(O)c2)cc(-c2cc3cc(Cl)ccc3nc2N2CCOCC2)c1C#N [Compound 4b, 4-(6-Chloro-2-morpholin-4-yl-quinolin-3-yl)-2-ethoxy-6-(3-hydroxyphenyl)pyridine-3-carbonitrile]

Compound: CCCOc1nc(-c2cccc(O)c2)cc(-c2cc3cc(OC)ccc3nc2N2CCOCC2)c1C#N [Compound 4f, 6-(3-Hydroxyphenyl)-4-(6-methoxy-2-morpholin-4-yl-quinolin-3-yl)-2-propoxypyridine-3-carbonitrile]
selectivity ratio at 72 h [7]: ≥ 1.6
mode of PIM-1 kinase inhibition [3]: both ATP competitive and non-competitive inhibitors
Km change [3]: increase
Vmax change [3]: reduced
LE (ligand efficiency), PIM-1 kinase [5]: ~0.3
IC50 [6]: 16.4 nM

Reference: publication PMC10795791 (Journal of Enzyme Inhibition and Medicinal Chemistry, 2024)
